Results published in the EternaBench riboswitch data.

Test system: MS2 coat protein
Assay: apparent Kd, MS2 coat protein; higher = weaker binding; RNA-MaP array; FMN 200 µM where present
Procedure, shortened: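 SNAP-549-labelled MS2 coat protein, doubled from 0.7 or 1.5 nM to 3 µM, was titrated over designs transcribed by stalled E. coli RNA polymerase on Illumina sequencing-chip clusters. Titrations were run without and then with constant ligand in 100 mM Tris-HCl pH 7.5, 80 mM KCl, 4 mM MgCl2, BSA, DTT, yeast tRNA and Tween-20. The apparent Kd is the median of filtered per-cluster fits to green signal normalised to red-channel RNA signal and control-cluster median Fmax.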

[1] = designed as: OFF switch for flavin mononucleotide, no ligand
[2] = ligand present: flavin mononucleotide, designed as: OFF switch for flavin mononucleotide
[3] = designed as: ON switch for flavin mononucleotide, no ligand
[4] = ligand present: flavin mononucleotide, designed as: ON switch for flavin mononucleotide

Sequence	apparent Kd [1] [µM]	apparent Kd [2] [µM]	apparent Kd [3] [µM]	apparent Kd [4] [µM]
GACUGCUGAGGAUAUACAUGAGGAUCACCCAUGUGCUUCAGCUAGGAGACUAGCAUUGGUAGAAGGUAGUAGUC	0.0111	0.0161	–	–
UUUAUAAGAAAAUAAACGAAGUGGCCAGAAGGUGAAUGCCACAUGAGGAUCACCCAUGUUUCGAUCAAGGAUAUGGUUUCUCAC	–	–	0.4	0.107
CUCAUGUGAGGAUAUCAGUAGUAAAAAAAUAAAAUUACUACUGAGAAGGCACAUGAGGAUCACCCAUGUGCAAA	0.0959	0.105	–	–
GUCUCGAUGUAAGGAUAUGCAGUGGAUAACACUGCAGAAGGUACAUGAGGAUCACCCAUGUAACUCUAAUAAUAAUAACGAGAC	0.0131	0.0173	–	–
GGCUCAUUUACAUUAAUGUGCAGACAGGAUAUCCACCGCGGUUCCUACAUGAGGAUCACCCAUGUGGAGAAGGGUCGCUAAUGG	0.0291	0.0722	–	–
GCAGGUCGUGUGAGGAUAUCAUAGUUUAGCGGAGAUGAGAAGGCACAUGAGGAUCACCCAUGUCCAUCCUGCCU	0.036	0.0926	–	–
CGGGAAGUCGUAGGAUAUGGUGAUGUACAUGAGGAUCACCCAUGUCCGUCUUCUCUCACAAGAUGCCAGAAGGACGACCUCCGG	–	–	0.77	0.0978
CCUCGACGGUAGGAUAUCGUCAAACUAUUGUGAUGAGAAGGACUGACAUGAGGAUCACCCAUGUUAACGUGAUA	0.0203	0.0253	–	–
AGAAAACAUGAGGAUCACCCAUGUGAGGAUAUCGAUGUCCAAGGCCGGGUGCGGGACUCGAGAAGGCACUUGGA	0.0769	0.0323	–	–
CAGGUAGACUGAGGAUAUACAAUAAACAGCUAGUCUAUCUAGCUGCCUACAUGAGGAUCACCCAUGUAGAAGGCAGUCUGCCUG	0.0162	0.0166	–	–
GCCUCACAUGAGGAUCACCCAUGUCAGGAUAUCUCAGCCUCACAUCAAACAAGGCUUCAGAGAAGGGACGUAAA	0.0374	0.0774	–	–
GGAAAUCAUGUAGGAUAUGCAUGGCGAAGCUACGCAGAAGGACAUGAGGAUCACCCAUGUUCUGGCUACCGGAUACGGUGGCAA	0.0207	0.0943	–	–
UCACGGCAUGUAGGAUAUGCAUAGCAUUGCUAUGCAGAAGGACAUGAGGAUCACCCAUGUAUGUAUUCCAUACUAUUCCCGUGU	0.00742	0.0148	–	–
CUAUCAAGCAAGGAUAUGCAAAUAAUUAUUUAUGCAGAAGGUGCAACAUGAGGAUCACCCAUGUUUCUGGGUUU	0.0574	0.0896	–	–
CUUUUGUGAGGAUAUUAGUAGUAAAAAAAUAAAAUUACUACUGAGAAGGCACAUGAGGAUCACCCAUGUUUCUC	0.0282	0.115	–	–
GCGUUGAACGAGAAGGCCAAUACAUGAGGAUCACCCAUGUUAAGAUGUUUUGGAGGAUAUCGAUCGUCGUCUCAUGAGCAACGC	0.0053	0.00624	–	–
ACAUGUUUUGUAGGAUAUCACUUGUUAUGUUAUAUAUUUGUUAUAAUCUAUUGAGAAGGACAUUUACAUGAGGAUCACCCAUGU	0.00883	0.00708	–	–
AACGUGUAAGGAUAUGCUGCUCGUCACGAAAGUGAUGAGUAGCAGAAGGUACAUGAGGAUCACCCAUGUAAAGA	0.0318	0.067	–	–
CAUGUCCUCACAGGAUAUGCUGGACUUUGUCCAGCAGAAGGGUGUUAACAUGAGGAUCACCCAUGUGGACAUGAUAUAUUUAAU	–	–	0.933	0.0698
GCCUUAUCCGUCAGGAUAUACAGCUGUUAGUUGUUGUAGAAGGGACAUGAGGAUCACCCAUGUACGUACCAUUG	0.0192	0.0222	–	–
AUUGUUUAUGUAGGAUAUGCGAGGCGAGCCUAAGCAGAAGGACAUGAGGAUCACCCAUGUAUUGCGGUCUGCGUUCAGAUCGCU	0.0305	0.127	–	–
GUAAAACAAACUAACAUGAGGAUCACCCAUGUGAGGAGGCUCAGAAGGGCGUGGAAAAUUUCCUCGCAGGAUAUGAACCUCAUU	–	–	0.0708	0.00966
AUUACAUGAGGAUCACCCAUGUACAGAACGUUUCAAUACAGUGAGGAUAUACGAAAUGUAGGAACGUAGAAGGCACUGGGUACA	–	–	0.181	0.0658
UGGUACUAGGGAGGAUAUGGGAAGAUACAUGAGGAUCACCCAUGUUUAAGAAUGCCGAGAGGCAACUAGAAGGGCCUAGUACCU	–	–	0.804	0.28
UUUUUAUUUAUAGGAUAUGGAAACAUGAGGAUCACCCAUGUAUGAUAAGAUAAAUUAUGAUGUGGCCAGAAGGAUAUUAUUUUU	–	–	0.0313	0.0437
GCAGGACAUGAGGAUCACCCAUGUCUCAAAUAUUGAGGAUAUGGACACGGUAUAUCCGAACCAGAAGGCAACCUGC	–	–	0.0486	0.0398
UCUCACUCAGGAUAUGAUGCGCAUGACAUGAGGAUCACCCAUGUGUGCAUGCCCUUUGCUUCAGAAGGGAGUGAGA	0.019	0.0216	–	–
UUAAAUCAUGUAGGAUAUGCGUGGCGAAGCUAUGCAGAAGGACAUGAGGAUCACCCAUGUUCUGCGGUCUGCGUACAGAUCGCU	0.0183	0.155	–	–
